Screening data: PubChem BioAssay, Sanford-Burnham Center for Chemical Genomics
These entries were drawn from the full list.
Apaf-1 act: activators of human Apaf-1 apoptosome, primary screen, biochemical, DEVD-Rh110 fluorescence, uHTS | Apaf-1 apoptosome caspase-3 activation; stronger effect = lower value | activity change, negative = activation, % at 20 µM | Apoptotic protease-activating factor 1 (Homo sapiens), O14727 | 330,000 tested, 0.31% active | AID 489031, 2010;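 active means activity change at or below -40% at 20 µM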
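Material: biochemical Apaf-1 apoptosome reconstitution; Medium: 20 mM HEPES buffer, pH 7.5, containing CHAPS and BSA; Reagent: dATP, cytochrome c, and (Z-DEVD)2-Rh110 caspase-3 substrate; Times: 30 min preincubation, 50 min reaction, room temperature; Signal: Rh110 fluorescence, excitation 480 nm, emission 540 nm; Measure: Caspase-3 activity via Apaf-1.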
Rh110 act interf: Rh110 fluorescence interference by putative Apaf-1 activators, confirmation, artefact control for Apaf-1 activator project, biochemical, 20 µM; 980 tested, under 10 active; shares compounds with Apaf-1 act; quenched caspase reaction, Ex480/Em540; AID 504616, 2011; fluorescence interference (activity change), % at 20 µM, hits read low;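 active means mean activity change at or below -40% when tested at 20 µM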
Apaf-1 act conf: Apaf-1 activators, single-dose retest, confirmation, biochemical, fluorescence, DEVD-Rh110, 20 µM; shares compounds with Apaf-1 act; reconstituted apoptosome caspase-3 activity; stronger effect = lower value; activity change, negative = activation, % at 20 µM; 980 tested, 5% active; AID 504617, 2011;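 active means mean activity change at or below -40%, meaning activation of 40% or more, at 20 µM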
Fluor interf act: fluorescence interference of Apaf-1 activator hits, dose response, artefact control for Apaf-1 activator project; shares compounds with Apaf-1 act; fluorescence interference counterscreen, Apaf-1 activator assay; EC50, µM; 55 tested, under 10 active; AID 588592, 2011; call rule not given here
* marks the source's active call; other numbers are inactive results; / = no result given.

SMILES	Apaf-1 act	Rh110 act interf	Apaf-1 act conf	others
C#CCOCCOCCOCCNc1nc(N2CCN(C(=O)[C@H]([C@@H](C)CC)n3cc([C@@H](N)Cc4ccc(O)cc4)nn3)CC2)nc(N2CCN(C(=O)[C@H](Cc3cc4ccccc4[nH]3)n3cc([C@@H](N)C(C)CC)nn3)CC2)n1 (some centres undefined)	49.1	/	/
Cc1ccc(C)c(S(=O)(=O)NCc2ccc(C(=O)N3CCOCC3)cc2)c1	-47.2*	7.9	11.2
CC(C)CC(=O)NC(NC(=S)Nc1sc2c(c1C#N)CCCC2)C(Cl)(Cl)Cl (centres undefined)	-214.7*	5.2	34.0
COC1=C(Nc2ccc(C)cc2)C(=O)c2ccccc2C1=O	61.5	/	/
CCCN(CC(=O)Nc1ccccc1OC)C(=O)CSc1ccc(Br)cc1C	57.3	/	/
Cc1ccccc1-n1c(C)nc2ccccc21	-75.2*	-5.7	5.3
C/C(=N\Nc1ccc([N+](=O)[O-])cc1)c1ccc(C#N)cc1	-44.0*	6.1	1.6
CC(=O)N1CCc2cc(Br)cc(S(=O)(=O)NCCCN3CCCC(C)C3)c21 (centres undefined)	-40.5*	-5.0	12.5
CC(=O)c1ccc(NC(=O)CC2Nc3cccc4cccc(c34)NC2=O)cc1 (centres undefined)	88.7	/	/
Cc1ccc(N=Nc2c(N)[nH]n3c(=O)cc(-c4ccccc4)nc23)cc1	54.9	/	/
CCCCC[n+]1ccn(C2=C([O-])c3ccccc3C(=O)/C2=N\S(=O)(=O)c2ccc(Cl)cc2)c1	69.9	/	/
Cc1ccc(S(=O)(=O)/N=C2\C=C(Nc3cccc(C(=O)O)c3)C(=O)c3ccccc32)c(C)c1	90.2	/	/	Fluor interf act=>100
CCOc1ccc(C(=O)/C=C/Nc2ccc(S(=O)(=O)N=C(N)N)cc2)cc1	-159.8*	0.9	-74.0*	Fluor interf act=>100
COc1cc(CNc2ccc(O)cc2)cc(Br)c1OCc1ccccc1F	95.7	/	/
CC(C)(C)NC(=O)[C@@H]1C[C@@H]2CCCC[C@@H]2CN1C[C@@H](O)[C@H](Cc1ccccc1)NC(=O)[C@H](CC(N)=O)NC(=O)c1ccc2ccccc2n1	35.0	/	/
COc1ccc(N2CCN(Cc3nc4ccccc4n3C)CC2)cc1	-108.3*	-0.4	-1.1
Cc1cc([N+](=O)[O-])c(C)cc1-c1ccc(/C=N/NC(=O)c2cccnc2)o1	55.3	/	/
Oc1ccc(NCc2ccccc2OCc2ccccc2F)cc1	92.1	/	/
O=C(CCS(=O)(=O)c1ccc(Br)cc1)NCc1ccco1	-87.6*	8.7	-51.3*	Fluor interf act=>100
Cn1c(SCC(=O)Nc2ccc3nc(SCC(=O)N4CCCC4)sc3c2)nnc1-c1ccccc1	65.8	/	/
CCN(CC(=O)Nc1c(F)cccc1F)C(=O)CNC(=O)c1ccc2c(c1)OCO2	53.2	/	/
CCOC(=O)c1c(NC(=O)c2ccc(C)cc2)sc2c1CC(C)(C)NC2(C)C	54.3	/	/
COc1ccc(C(CNC(=O)c2cccc(NS(=O)(=O)c3ccc(Br)cc3)c2)N(C)C)cc1 (centres undefined)	-143.1*	7.1	10.8
CN1CCC[C@H]1c1cccnc1	-2.4	/	/
Nc1ccc(Br)c2cccnc12	84.9	/	/
SMILES	Apaf-1 act	Rh110 act interf	Apaf-1 act conf	others
CC(=O)c1ccc(NC(=O)CSc2cn[nH]n2)cc1	-294.4*	-3.6	10.9
C#CCOCCOCCOCCNc1nc(N2CCN(C(=O)C([C@@H](C)O)n3cc([C@@H](N)CCCCN)nn3)CC2)nc(N2CCN(C(=O)[C@H](CCCN=C(N)N)n3cc(C(N)[C@@H](C)CC)nn3)CC2)n1 (some centres undefined)	46.2	/	/
Cc1cc(OCC(=O)NCCO)ccc1Cl	-53.5*	7.0	10.5
O=[N+]([O-])c1cccc(OCc2cn3cccnc3n2)c1	-66.0*	9.8	2.8
CN1CCN(c2ccc(NC(=O)COc3ccccc3)cc2Cl)CC1	49.5	/	/
Nc1ncc2[nH]cnc2n1	-4.1	/	/
Cc1ccc(NS(=O)(=O)c2ccc(NC(=O)C3CCCO3)cc2)cc1 (centres undefined)	-51.8*	6.3	12.4
COc1ccc2nc3ccccc3nc2c1N	92.3	/	/
COc1ccc(/C=N/Nc2cc(C)nc3ccc(Br)cc23)cc1	55.5	/	/
Cc1ccc(NC2=C(NC(=O)c3ccccc3)C(=O)c3ccccc3C2=O)cc1Cl	67.3	/	/
O=C(O)c1cc([N+](=O)[O-])ccc1NCCc1ccccc1	-97.3*	-1.7	17.9
O=C1C(Cl)=C(NCCCO)C(=O)c2ccccc21	44.7	/	/
